Assay results reported in ChEMBL document CHEMBL1131385, “Does the anti-hepatitis B virus activity of (+)-5'-noraristeromycin exist in its 4'-epimer and 4'-deoxygenated derivatives?” (J Med Chem, 1998).

Assays:
Hepatoblastoma cell line [1] = assay: Cytotoxic concentration against Hepatitis B virus in human hepatoblastoma cell line; type: functional
Hepatoblastoma cell line [2] = assay: (§1) Effective concentration against Hepatitis B virus in human hepatoblastoma cell line; type: functional, cell-based
Summary of the method: (§2)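 Confluent cultures of the human hepatoblastoma line 2.2.15, which chronically produces HBV, were used to measure inhibition of HBV replication. Cells got nine consecutive daily doses of agent, with the medium removed each day.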

Hepatoblastoma cell line [3] = assay: as §1; type: functional; summary of the method: as §2
[4] = Selectivity index was evaluated [Selectivity = (CC50 / EC50) against Hepatitis B virus in human hepatoblastoma cell line]; type: functional

| SMILES | CC50 (Hepatoblastoma cell line [1]) | EC50 (Hepatoblastoma cell line [2]) | EC90 (Hepatoblastoma cell line [3]) | SI [4] |
| --- | --- | --- | --- | --- |
| COC1CC(n2cnc3c(N)ncnc32)C(O)C1O (configuration not stated) | > 1000 µM | > 10 µM | > 10 µM | – |
| Nc1ccn([C@@H]2CS[C@H](CO)O2)c(=O)n1 [LAMIVUDINE] | 1880 µM | 0.07 µM | 0.209 µM | 9014 |
| Nc1ncnc2c1ncn2[C@@H]1CC[C@@H](O)[C@H]1O | 93 µM | 0.12 µM | 0.978 µM | 95 |
| Nc1ncnc2c1ncn2[C@@H]1C[C@H](O)[C@@H](O)[C@H]1O [NORARISTEROMYCIN] | 446 µM | 1.4 µM | 9.6 µM | 46 |
| Nc1ncnc2c1ncn2[C@H]1C[C@@H](O)[C@H](O)[C@@H]1O | 1880 µM | > 10 µM | > 10 µM | – |
| Nc1ncnc2c1ncn2[C@H]1C=C[C@H](O)[C@@H]1O | 325 µM | 0.145 µM | 1.4 µM | 232 |
